Assay results: ChEMBL document CHEMBL2311375, “Synthesis and characterization of a small analogue of the anticancer natural product leinamycin” (Bioorg Med Chem, 2013)
Active and inactive are the calls of the source. No cut-off for these calls is given here.

Assays:
[1] = Induction of oxidative supercoiled double-stranded plasmid DNA strand (unknown origin) cleavage at 250 uM after 3 to 15 hrs using ethidium bromide staining by agarose gel electrophoresis in presence of 375 uM 2-mercaptoethanol
Outline: (§1)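 Supercoiled plasmid DNA (30 μM bp) incubated 3–15 h at 37 °C in sodium phosphate buffer (50 mM, pH 7) with 10% v/v acetonitrile. Final concentrations: compound 250 μM, 2-mercaptoethanol 375 μM where added. Catalase (100 μg/mL) added before compound where used. Forms I and II resolved on 0.9% agarose gel (80 V, 3 h, 1x TAE), stained with ethidium bromide, visualized by UV and quantified by image analysis. Breaks per plasmid S = −ln f1, f1 = fraction form I.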

[2] = Induction of supercoiled double-stranded plasmid DNA strand (unknown origin) cleavage at 250 uM after 3 to 15 hrs using ethidium bromide staining by agarose gel electrophoresis; outline: as §1
[3] = Induction of oxidative supercoiled double-stranded plasmid DNA strand (unknown origin) cleavage at 250 uM after 3 to 15 hrs using ethidium bromide staining by agarose gel electrophoresis in presence of 375 uM 2-mercaptoethanol and catalase; outline: as §1

| Activity [1] | Activity [2] | Activity [3] | SMILES |
| --- | --- | --- | --- |
| Active | inactive | inactive | CC(C)=CCCC1(C)CC(=O)S[S+]1[O-] (configuration not stated) |
| Active | inactive | inactive | O=c1s[s+]([O-])c2ccccc12 (configuration not stated) |
| Active | inactive | inactive | CC(C)=CCCC1(C)CC(=O)S[S+]1[O-] (mixture of isomers) |
| Active | inactive | inactive | CC(C)=CCCC1(C)CC(=O)S[S+]1[O-] (single isomer, unassigned) |
